Legend:
H460 cells [1] = experiment: JC-1 mitochondrial membrane potential assay; format: cell-based
[2] = tested on: four NSCLC lines (NCI-H460, NCI-H1975, A549, HCC827); experiment: MTT cell viability assay, all four lines; format: cell-based; conditions: 72 h, read-out: IC50 values, range over four NSCLC lines
Summary of the method: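 Cells were exposed for 72 h, then viability was read by MTT. Test compound was dissolved in DMSO and diluted with water to 1% DMSO, giving at most 0.032% DMSO final in medium. A parallel run used stock in 10% (w/v) 2-HPβCD (≤0.008% final), with 0.008% 2-HPβCD vehicle controls. Cisplatin was dissolved in water. IC50 was the concentration giving 50% loss of viability versus control cells.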

nine NSCLC lines = experiment: NCI-60 one-dose assay, average; format: cell-based, human; conditions: average over the NSCLC lines tested; single dose 10 μM
Summary of the method: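 The NCI DTP ran the NCI-60 one-dose screen. Cells were plated at densities matched to doubling rate and incubated overnight, then exposed to 10 μM test compound for […]. Growth percentage came from protein density at the end versus the start of exposure. Values were averaged across the nine NSCLC lines.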

[3] = Solubility in water, water/DMSO and 2-HPβCD solutions; format: physicochemical; conditions: for behaviour on addition of water to the DMSO solution: final 1% DMSO in water
H460 cells [4] = experiment: Annexin V apoptosis assay; format: cell-based
Summary of the method: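 H460 cells in 6-well plates were treated with the test compound in 10% (w/v) 2-HPβCD aqueous solution or in DMSO. Controls were 2-HPβCD vehicle and cisplatin. Cells were stained with Annexin V-FITC plus propidium iodide and imaged by fluorescence microscopy (20× objective) at 12, 14, 17 and 20 h. Read-outs were green versus green+red fluorescence and membrane blebbing.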

DNA = DNA interaction: viscosity and fluorescent intercalator displacement assays; format: binding
C57BL/6 mice = experiment: Preliminary in vivo toxicity study
A549/ATCC = experiment: NCI-60 five-dose assay; format: cell-based, human
Summary of the method: (§1)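 The NCI DTP ran the NCI-60 five-dose screen. Cells were exposed to the test compound at 10 nM, 100 nM, 1 μM, 10 μM and 100 μM. Read-outs were growth inhibition by 50% (GI50), total growth inhibition (TGI) and 50% lethal concentration (LC50), each relative to control cells.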

EKVZ = experiment: NCI-60 five-dose assay; format: cell-based, human
Summary of the method: as §1

HOP-62 = experiment: NCI-60 five-dose assay; format: cell-based, human
Summary of the method: as §1

HOP-92 = experiment: NCI-60 five-dose assay; format: cell-based, human
Summary of the method: as §1

NCI-H226 = experiment: NCI-60 five-dose assay; format: cell-based, human
Summary of the method: as §1

NCI-H460 = experiment: NCI-60 five-dose assay; format: cell-based, human
Summary of the method: as §1

NCI-H522 = experiment: NCI-60 five-dose assay; format: cell-based, human
Summary of the method: as §1

H460 cells [5] = conditions: cited from earlier work

In the case of `N#CC(C#N)=NNc1cccc(Cl)c1` [CCCP, carbonylcyanide m-chlorophenylhydrazone, reference compound], the “mitochondrial potential versus media control cells” value (H460 cells [1]; positive control) is reported as “mitochondria potential was decreased”.

With `Cc1n(Cc2ccc3ccccc3c2)cc[n+]1Cc1ccc2ccccc2c1.[Br-]` [Compound 1] the IC50 [2] was 660 to 3500 nM, the “Growth % Average” value (nine NSCLC lines) was 21.19% and the “behaviour on addition of water to the DMSO solution” value (“behaviour on addition of water” below) [3] was “slight precipitation”.

With `CCc1n(Cc2ccc3ccccc3c2)cc[n+]1Cc1ccc2ccccc2c1.[Br-]` [Compound 2] the IC50 [2] was 660 to 3500 nM, the “Growth % Average” value (nine NSCLC lines) was 4.18% and the “behaviour on addition of water” value [3] was “remained soluble”. The “time at which strong green fluorescence (Annexin V-FITC) was observed” value (H460 cells [4]; 40 μM, water/DMSO solution) was 1 h, the “time of treatment at which blebbing occurs” value (H460 cells [4]; 2-HPβCD vehicle) was 14 h and the “mode of cell death” value (H460 cells [4]; DMSO or 2-HPβCD vehicle, two independent trials) was “causes apoptosis”. The “time of treatment at which blebbing occurs” value (H460 cells [4]; DMSO vehicle) was 3 h, the “interaction with DNA” value (DNA) was “little to no interaction with DNA” and the “red fluorescence (J-aggregates, intact MMP)” value (“red fluorescence” below) (H460 cells [1]; 20 μM, 1 hour versus 15 minutes) was “apparent decrease in intensity”. The “red fluorescence” value (H460 cells [1]; 40 μM, 30 minutes) was “minimal red fluorescence”, the “red fluorescence” value (H460 cells [1]; 40 μM, 1 hour and 2.5 hours) was “minimal red fluorescence” and the “clinical observation the day after the second injection” value (C57BL/6 mice; 15 mg/kg IP on day fourteen, two surviving mice) was “both animals were sacrificed due to lethargic movement”. The “body weight after first injection” value (C57BL/6 mice; 20 mg/kg IP) was “sharp decrease in weight”, the mortality (C57BL/6 mice; 20 mg/kg IP on day zero in 20% 2-HPβCD, day two) was “one mouse from the experimental group was found deceased” and the overall toxicity (C57BL/6 mice; 20 mg/kg then 15 mg/kg IP) was “quite toxic at the doses administered”. The average weight loss (C57BL/6 mice; after second injection, 15 mg/kg IP on day fourteen) was “around 6%”.

For `CCCc1n(Cc2ccc3ccccc3c2)cc[n+]1Cc1ccc2ccccc2c1.[Br-]` [Compound 3], the IC50 [2] was 660 to 3500 nM, the “Growth % Average” value (nine NSCLC lines) was 2.33% and the “behaviour on addition of water” value [3] was “remained soluble”.

For `CCCCc1n(Cc2ccc3ccccc3c2)cc[n+]1Cc1ccc2ccccc2c1.[Br-]` [Compound 4], the IC50 [2] was 660 to 3500 nM, the “Growth % Average” value (nine NSCLC lines) was −1.36% and the TGI (A549/ATCC; A549/ATCC) was 3240 nM. It also gave a GI50 (A549/ATCC; Homo sapiens, A549) of 1670 nM, a TGI (EKVZ; EKVZ) of 3470 nM and a GI50 (EKVZ; Homo sapiens) of 1350 nM. For the same compound, the TGI (HOP-62) was 2750 nM, the GI50 (HOP-62; Homo sapiens) was 1290 nM and the TGI (HOP-92) was 2350 nM. The GI50 (HOP-92; Homo sapiens) was 844 nM, the TGI (NCI-H226) was 2930 nM and the GI50 (NCI-H226; Homo sapiens) was 1350 nM. For the same compound, the TGI (NCI-H460) was 2820 nM, the GI50 (NCI-H460; Homo sapiens) was 1250 nM and the TGI (NCI-H522) was 1890 nM. The GI50 (NCI-H522; Homo sapiens) was 491 nM and the “behaviour on addition of water” value [3] was “slight precipitation”.

In the case of `CC(C)c1n(Cc2ccc3ccccc3c2)cc[n+]1Cc1ccc2ccccc2c1.[Br-]` [Compound 5], the IC50 [2] is reported as 660 to 3500 nM, the “solubility in 2-HPβCD solution” value ([3]; 10% 2-HPβCD by weight in water) is reported as “mostly soluble” and the “behaviour on addition of water” value [3] is reported as “remained soluble”.

For `Clc1c(Cl)[n+](Cc2ccc3ccccc3c2)cn1Cc1ccc2ccccc2c1.[Br-]` [IS23, 4,5-dichloro-1,3-bis(naphthalen-2-ylmethyl)imidazolium bromide], the “time of morphological changes (cell shrinkage, rounding, detachment)” value (H460 cells [5]) is given as “within the first hour”.

From publication PMC5575737 (Bioorganic & medicinal chemistry letters, 2017)
